Laboratory results taken from ChEMBL document CHEMBL1129688, “ATP-citrate lyase as a target for hypolipidemic intervention. Design and synthesis of 2-substituted butanedioic acids as novel, potent inhibitors of the enzyme” (J Med Chem, 1996).

What was measured:
[1] = target: T1, ATP-citrate synthase (Rattus norvegicus, UniProt P16638); test: Inhibition of recombinant ATP-Citrate Lyase activity as […] dehydrogenase catalyzed reduction of oxaloacetate by NADH; conditions: in the assay text read “purified rat ATP-Citrate Lyase” for “recombinant ATP-Citrate Lyase”
T1 sequence (P16638 whole entry): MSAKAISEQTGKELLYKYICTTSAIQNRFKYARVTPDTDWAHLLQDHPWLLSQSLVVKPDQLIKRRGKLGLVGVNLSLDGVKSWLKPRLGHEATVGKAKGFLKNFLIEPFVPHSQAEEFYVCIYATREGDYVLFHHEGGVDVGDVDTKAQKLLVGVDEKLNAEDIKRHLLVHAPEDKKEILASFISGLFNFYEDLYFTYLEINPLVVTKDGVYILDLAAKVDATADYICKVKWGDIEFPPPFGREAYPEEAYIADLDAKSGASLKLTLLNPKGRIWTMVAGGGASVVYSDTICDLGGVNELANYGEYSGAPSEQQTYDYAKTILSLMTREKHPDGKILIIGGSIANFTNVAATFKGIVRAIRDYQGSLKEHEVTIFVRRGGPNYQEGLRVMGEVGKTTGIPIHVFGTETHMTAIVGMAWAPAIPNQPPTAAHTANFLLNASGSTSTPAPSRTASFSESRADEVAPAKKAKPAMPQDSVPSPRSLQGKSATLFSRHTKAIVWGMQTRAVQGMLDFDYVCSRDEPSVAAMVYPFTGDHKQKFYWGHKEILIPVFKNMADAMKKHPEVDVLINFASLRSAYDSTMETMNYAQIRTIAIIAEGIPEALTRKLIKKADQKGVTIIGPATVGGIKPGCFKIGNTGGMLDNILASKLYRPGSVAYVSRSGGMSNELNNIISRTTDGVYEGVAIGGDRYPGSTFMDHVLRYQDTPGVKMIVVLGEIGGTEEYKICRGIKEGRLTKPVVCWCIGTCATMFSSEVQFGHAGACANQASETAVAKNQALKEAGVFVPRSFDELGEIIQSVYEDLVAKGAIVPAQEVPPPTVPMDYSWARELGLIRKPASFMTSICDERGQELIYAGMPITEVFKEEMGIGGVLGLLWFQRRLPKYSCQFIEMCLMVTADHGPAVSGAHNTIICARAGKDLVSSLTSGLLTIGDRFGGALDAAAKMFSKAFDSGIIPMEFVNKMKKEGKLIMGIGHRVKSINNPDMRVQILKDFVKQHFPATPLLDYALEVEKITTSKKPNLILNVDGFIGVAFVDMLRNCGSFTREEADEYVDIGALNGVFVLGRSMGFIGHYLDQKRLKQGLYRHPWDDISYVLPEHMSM
In short: (§1)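 Purified rat ACL or recombinant human ACL was assayed by coupling oxaloacetate formation to malate dehydrogenase reduction with NADH. Buffer: Tris 100 mM pH 8.0, MgCl2 10 mM, KCl 10 mM, DTT 10 mM, plus ATP and NADH. CoA was 200 μM, and citrate was added to 100 μM (its Km) to start the reaction. A340 decrease was followed over 20 min. Ki came from fitting v = Vmax/(2 + [I]/Ki), assuming citrate-competitive inhibition.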

[2] = target: T1, ATP-citrate synthase; test: Inhibitory activity against rat ATP-citrate lyase activity by the […] dehydrogenase catalyzed reduction of oxaloacetate by NADH.; in short: as §1
[3] = target: T2, ATP-citrate synthase (Homo sapiens, UniProt P53396); test: Inhibitory activity against human recombinant ATP-Citrate Lyase was measured by the […] dehydrogenase catalyzed reduction of oxaloacetate by NADH; in short: as §1
T2 sequence (P53396 whole entry): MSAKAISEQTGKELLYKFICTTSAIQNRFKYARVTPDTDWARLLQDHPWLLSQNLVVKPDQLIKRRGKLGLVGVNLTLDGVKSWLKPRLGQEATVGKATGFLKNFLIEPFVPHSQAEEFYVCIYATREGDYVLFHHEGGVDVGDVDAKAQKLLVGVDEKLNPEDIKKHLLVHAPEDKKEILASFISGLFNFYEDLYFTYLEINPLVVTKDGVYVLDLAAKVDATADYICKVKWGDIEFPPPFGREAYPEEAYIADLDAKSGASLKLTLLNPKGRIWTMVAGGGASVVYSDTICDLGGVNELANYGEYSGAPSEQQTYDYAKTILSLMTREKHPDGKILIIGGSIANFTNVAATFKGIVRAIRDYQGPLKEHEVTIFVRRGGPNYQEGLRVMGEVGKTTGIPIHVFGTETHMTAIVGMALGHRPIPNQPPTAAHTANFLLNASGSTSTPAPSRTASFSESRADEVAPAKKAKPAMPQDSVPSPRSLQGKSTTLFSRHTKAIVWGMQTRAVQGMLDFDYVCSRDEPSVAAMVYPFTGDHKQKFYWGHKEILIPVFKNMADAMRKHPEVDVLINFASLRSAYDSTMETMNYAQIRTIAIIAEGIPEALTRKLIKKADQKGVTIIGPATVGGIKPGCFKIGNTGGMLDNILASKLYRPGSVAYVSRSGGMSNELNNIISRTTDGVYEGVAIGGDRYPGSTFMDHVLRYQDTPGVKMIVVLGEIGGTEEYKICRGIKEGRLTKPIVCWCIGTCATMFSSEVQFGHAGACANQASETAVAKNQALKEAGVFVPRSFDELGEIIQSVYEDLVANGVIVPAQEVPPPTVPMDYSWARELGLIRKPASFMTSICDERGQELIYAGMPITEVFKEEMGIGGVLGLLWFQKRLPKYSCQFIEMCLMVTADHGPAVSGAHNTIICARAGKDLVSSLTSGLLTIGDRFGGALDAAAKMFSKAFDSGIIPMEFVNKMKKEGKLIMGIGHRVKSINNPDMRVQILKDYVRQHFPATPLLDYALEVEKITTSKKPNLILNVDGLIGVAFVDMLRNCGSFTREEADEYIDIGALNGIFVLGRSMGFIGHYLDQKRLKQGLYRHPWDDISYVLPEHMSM

[4] = target: T3, ATP-citrate synthase (Homo sapiens) (UniProt P53396); test: (§2) Inhibitory activity against human recombinant ATP-Citrate Lyase activity was measured by the […] dehydrogenase catalyzed reduction of oxaloacetate by NADH; conditions: concentration not given here; in short: as §1
T3 sequence (whole entry): T2 sequence (P53396 whole entry)

[5] = system: HepG2; test: Percent reduction of fatty acid synthesis in human hepatoma cell line, HepG2 at 1000 uM concentration; format: functional; design: scale not given: the % may be the effect or the level left
In short: (§3)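 HepG2 cells were grown in DMEM with Hepes, bicarbonate, glutamine and 10% FCS to 80–90% confluence, then kept overnight serum-free. Vehicle or compound was added at the stated final concentration for 2.5 h. ³H2O (71 μCi/mmol) was present for the final 90 min. Synthesis rates came from ³H incorporated into cellular cholesterol or fatty acids, relative to vehicle control.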

[6] = system: HepG2; test: Percent reduction of cholesterol synthesis in human hepatoma cell line, HepG2 at 1000 uM concentration; format: functional; design: scale not given: the % may be the effect or the level left; in short: as §3
[7] = system: HepG2; test: Percent control of ATP levels in human hepatoma cell line, HepG2 at 1000 uM concentration; format: functional
In short: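 Serum-starved HepG2 cells (grown to 80–90% confluence in DMEM/10% FCS, then overnight without serum) were exposed to vehicle or compound at the stated final concentration for 2.5 h. Cellular ATP was then measured as a toxicity check and expressed as % of vehicle control.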

[8] = target: T2, ATP-citrate synthase; test: as §2; in short: as §1

Row | SMILES | Ki [1] [µM] | Ki [2] [µM] | also measured
1 | O=C(O)CC(CSCCCCCCc1ccc(Cl)cc1Cl)C(=O)O (stereo unspecified) | – | 2.6 | –
2 | O=C(O)CC(O)(CSCCCCCCc1ccccc1)C(=O)O (stereo unspecified) | 710 | – | Ki [3]: 320 µM
3 | O=C(O)CC(O)CSCCCCCCc1ccc(Cl)cc1Cl (stereo unspecified) | – | 88 | –
4 | O=C(O)CC(O)(CSCCCCCCc1ccc(Br)cc1)C(=O)O (stereo unspecified) | – | 31 | –
5 | O=C(O)CC(O)(CSCCCCCCc1cccnc1)C(=O)O (stereo unspecified) | – | – | inhibition [4]: 35%
6 | O=C(O)CC(O)(CSCCCCCCc1ccc(Cl)cc1Cl)C(=O)O (stereo unspecified) | 3.3 | – | Control [5]: 107%; Control [6]: 116%; Control [7]: 100%
7 | O=C(O)CC(O)(CSCCCCCOc1ccc(Cl)cc1Cl)C(=O)O (stereo unspecified) | – | 67 | –
8 | O=C(O)CC(O)(CSCCCCCCc1ccccn1)C(=O)O (stereo unspecified) | – | – | inhibition [4]: 30%
9 | O=C(O)CC(O)(CSCCCCCCc1cccc2ccccc12)C(=O)O (stereo unspecified) | 63 | – | –
10 | O=C(O)CC(O)(CSCCCCCCc1c(Cl)cc(Cl)cc1-c1ccccc1)C(=O)O (stereo unspecified) | 10 | – | –
11 | O=C(O)CC(O)(CSCCCc1ccc2ccccc2c1)C(=O)O (stereo unspecified) | – | – | Ki [8]: 300 µM
12 | CN(CCCCSCC(O)(CC(=O)O)C(=O)O)S(=O)(=O)c1ccc(Cl)cc1Cl (stereo unspecified) | – | 178 | –
13 | O=C(O)CC(O)(CSCCCCCCc1ccccc1Cl)C(=O)O (stereo unspecified) | – | 69 | –

The next lines start with results.

Row | Ki [1] [µM] | Ki [2] [µM] | SMILES | also measured
14 | 160 | – | Cc1ccc(CCCCCCSCC(O)(CC(=O)O)C(=O)O)c(C)c1 (stereo unspecified) | –
15 | – | 64 | O=C(O)CC(O)(CSCCCCCS(=O)(=O)c1ccc(Cl)cc1Cl)C(=O)O (stereo unspecified) | –
16 | 280 | – | COc1ccc(CCCCCCSCC(O)(CC(=O)O)C(=O)O)cc1 (stereo unspecified) | –
17 | 75 | – | O=C(O)CC(O)(CSCCCCCCc1ccccc1[N+](=O)[O-])C(=O)O (stereo unspecified) | –
18 | – | 500 | NS(=O)(=O)c1ccc(CCCCCCSCC(O)(CC(=O)O)C(=O)O)cc1 (stereo unspecified) | –
19 | 270 | – | O=C(O)CC(O)(CSCCCCCCc1ccc(F)cc1F)C(=O)O (stereo unspecified) | –
20 | 390 | – | O=C(O)CC(O)(CSCCCc1ccc(Cl)cc1Cl)C(=O)O (stereo unspecified) | –
21 | 480 | – | O=C(O)CC(O)(CSCCc1ccc(Cl)cc1Cl)C(=O)O (stereo unspecified) | –
22 | – | 300 | O=C(O)CC(O)(CSCCCCCCCCCc1ccc(Cl)cc1Cl)C(=O)O (stereo unspecified) | –
23 | – | 410 | O=C(O)CC(O)(CSCc1ccc(Cl)cc1Cl)C(=O)O (stereo unspecified) | –
24 | – | 490 | O=C(O)CC(O)(CSCCCCCc1ccccc1)C(=O)O (stereo unspecified) | –
25 | – | 7.2 | O=C(O)CC(O)(CSCCCCCCCc1ccc(Cl)cc1Cl)C(=O)O (stereo unspecified) | –
26 | – | 76 | O=C(O)CC(O)(CSCCCCCCc1c(Cl)cccc1Cl)C(=O)O (stereo unspecified) | –
27 | 94 | – | O=C(O)CC(O)(CSCCCCCCc1ccccc1Cc1ccccc1)C(=O)O (stereo unspecified) | –
